Experimental data taken from ChEMBL document CHEMBL3596096, “Synthesis and biological evaluation of quinones derived from natural product komaroviquinone as anti-Trypanosoma cruzi agents” (Bioorg Med Chem Lett, 2015).
Active and inactive are the calls of the source. The calls are words filed in the database; no cut-off is given here.

Columns and labels:
Trypanosoma cruzi [1] = test: Antitrypanosomal activity against trypomastigotes stage of Trypanosoma cruzi infected in human HT1080 cells assessed as inhibition of parasite growth after 24 hrs by microscopic analysis; format: functional, organism-based; settings: HT-1080, 24 h
Procedure, shortened: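 Trypomastigotes suspended in DMEM and incubated 24 h with a range of compound concentrations or vehicle (0.1% ethanol). Live parasites were counted microscopically, and the IC50 was determined from the concentration series.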

Trypanosoma cruzi [2] = test: Antitrypanosomal activity against trypomastigotes stage of Trypanosoma cruzi infected in human HT1080 cells assessed as inhibition of parasite growth at 10 uM after 24 hrs by microscopic analysis; format: functional, organism-based; settings: HT-1080
Procedure, shortened: (§1)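 Trypomastigotes suspended in DMEM and exposed 24 h to a single compound concentration, alongside vehicle (0.1% ethanol) control and benznidazole. Live parasites were counted microscopically. Values are the mean of four independent experiments, with significance versus control by two-tailed unpaired Student's t-test.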

Trypanosoma cruzi [3] = test: Antitrypanosomal activity against trypomastigotes stage of Trypanosoma cruzi infected in human HT1080 cells assessed as inhibition of parasite growth at 1 uM after 24 hrs by microscopic analysis; format: functional, organism-based; settings: HT-1080; procedure, shortened: as §1
HT-1080 = test: Induction of reactive oxygen species formation in human HT1080 cells at 10 to 50 µM by fluorometric analysis; format: functional, cell-based
Procedure, shortened: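 Intracellular ROS in host HT1080 cells was measured with an intracellular ROS assay kit, read out as fluorescence intensity (RFU). H2O2 and benznidazole were included for comparison.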

SMILES: CCCCCCCC1=CC(=O)C(C(C)C)=C(OC)C1=O
- IC50 (Trypanosoma cruzi [1]): > 10 µM

SMILES: COC1=C(C(C)C)C(=O)C=C(COc2cccnc2)C1=O
- IC50 (Trypanosoma cruzi [1]): > 10 µM

SMILES: COc1c2c(c(OC)c(C(C)C)c1OC)C1(O)C[C@H]3C(C)(C)CCC[C@@]3(C2)O1
- growth inhibition (GI) (Trypanosoma cruzi [2]): inactive

SMILES: COC1=C(C(C)C)C(=O)C=C(CC2CCCCC2)C1=O
- IC50 (Trypanosoma cruzi [1]): > 10 µM

SMILES: COC1=C(C(C)C)C(=O)C=C(CN(C)C(=O)c2ccccc2)C1=O
- IC50 (Trypanosoma cruzi [1]): > 10 µM

SMILES: COC1=C(C(C)C)C(=O)C(C(C)(C)O)=C(C)C1=O
- growth inhibition (GI) (Trypanosoma cruzi [3]): Active
- growth inhibition (GI) (Trypanosoma cruzi [2]): Active

SMILES: COC1=C(C(C)C)C(=O)C=C(C[C@@]23CCCC(C)(C)[C@@H]2CC(=O)O3)C1=O
- growth inhibition (GI) (Trypanosoma cruzi [3]): Active
- growth inhibition (GI) (Trypanosoma cruzi [2]): Active

SMILES: COc1cc(C[C@@]23CCCC(C)(C)[C@@H]2CC(=O)O3)c(OC)c(OC)c1C(C)C
- growth inhibition (GI) (Trypanosoma cruzi [2]): inactive

SMILES: COC1=C(C(C)C)C(=O)C=C(CC(O)(Cn2cncn2)c2ccc(F)cc2F)C1=O (centres undefined)
- Activity (HT-1080): Active
- IC50 (Trypanosoma cruzi [1]): 0.54 µM

SMILES: COC1=C(C(C)C)C(=O)C=C(CC2(O)CCCCC2)C1=O
- IC50 (Trypanosoma cruzi [1]): 0.59 µM

SMILES: COC1=C(C(C)C)C(=O)C=C(CN(C(=O)C2CCCCC2)C2CCCCC2)C1=O
- IC50 (Trypanosoma cruzi [1]): 2.4 µM

SMILES: COC(=O)C[C@@H]1C(Cc2cc(OC)c(C(C)C)c(OC)c2OC)=CCCC1(C)C
- growth inhibition (GI) (Trypanosoma cruzi [2]): inactive

SMILES: COC1=C(C(C)C)C(=O)C=C(COc2ccccc2)C1=O
- IC50 (Trypanosoma cruzi [1]): > 10 µM

SMILES: COC1=C(C(C)C)C(=O)C=C(COC2CCCCC2)C1=O
- IC50 (Trypanosoma cruzi [1]): > 10 µM

SMILES: COC1=C(C(C)C)C(=O)C=C(CN(C)C(=O)C2CCCCC2)C1=O
- IC50 (Trypanosoma cruzi [1]): 1.1 µM

SMILES: COC1=C(C(C)C)C(=O)C=C(CN2CCCC2=O)C1=O
- IC50 (Trypanosoma cruzi [1]): > 10 µM

SMILES: COC1=C(C(C)C)C(=O)C=C(Cn2cnc([N+](=O)[O-])c2)C1=O
- IC50 (Trypanosoma cruzi [1]): > 10 µM

SMILES: COC1=C(C(C)C)C(=O)C=C(COC(Cn2cncn2)c2ccc(F)cc2F)C1=O (centres undefined)
- IC50 (Trypanosoma cruzi [1]): 0.3 µM

SMILES: COC1=C(C(C)C)C(=O)C2=C(C[C@@]34CCCC(C)(C)[C@@H]3C[C@]2(O)O4)C1=O [KOMAROVIQUINONE]
- Activity (HT-1080): Active
- growth inhibition (GI) (Trypanosoma cruzi [3]): Active
- IC50 (Trypanosoma cruzi [1]): 0.25 µM
- growth inhibition (GI) (Trypanosoma cruzi [2]): Active

SMILES: COC1=C(C(C)C)C(=O)C=C(Cn2cncn2)C1=O
- IC50 (Trypanosoma cruzi [1]): 9.8 µM

SMILES: COC1=C(C(C)C)C(=O)C=C(COC(C)C)C1=O
- IC50 (Trypanosoma cruzi [1]): > 10 µM

SMILES: COC1=C(C(C)C)C(=O)C=C(CC(C)(C)O)C1=O
- IC50 (Trypanosoma cruzi [1]): > 10 µM

SMILES: COC1=C(C(C)C)C(=O)C=C(CNC(=O)C2CCCCC2)C1=O
- IC50 (Trypanosoma cruzi [1]): 0.33 µM

SMILES: COc1c(C[C@@]23CCCC(C)(C)[C@@H]2CC(=O)O3)c(I)c(OC)c(C(C)C)c1OC
- growth inhibition (GI) (Trypanosoma cruzi [2]): inactive

SMILES: COC1=C(C(C)C)C(=O)C=C(CN2C(=O)CCc3ccccc32)C1=O
- IC50 (Trypanosoma cruzi [1]): 2 µM

SMILES: COC1=C(C(C)C)C(=O)C=C(Cc2ccccc2)C1=O
- IC50 (Trypanosoma cruzi [1]): > 10 µM

SMILES: O=C(Cn1ccnc1[N+](=O)[O-])NCc1ccccc1 [BENZNIDAZOLE]
- Activity (HT-1080): Active
- IC50 (Trypanosoma cruzi [1]): 6.8 µM
